The test system of one test is Penicillium expansum. In words: Antifungal activity against Penicillium expansum assessed as diameter of inhibition zone at 10 mg/ml after 24 hrs by cut-plug method. The note with it: for zone of inhibition at 10000 µg/mL: read-out: DIZ. In kind it is functional. A digest of the protocol:
(§1)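 Bacteria were maintained on nutrient agar and fungi on Sabouraud agar slopes. Testing used the cut-plug technique on nutrient agar, incubated at 30°C for 24 h, and inhibition zone diameters were measured in mm.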

For a further test, the system named is Fusarium oxysporum. The test is described as follows: Antifungal activity against Fusarium oxysporum assessed as diameter of inhibition zone at 10 mg/ml after 24 hrs by cut-plug method. In kind it is functional. A digest of the protocol: as §1
In a further test the test system is Serratia. The test is described as follows: Antimicrobial activity against Serratia assessed as diameter of inhibition zone at 10 mg/ml after 24 hrs by cut-plug method. In kind it is functional. Particulars: read-out: DIZ. In outline:
as §1

In another test the test system is Enterobacter cloacae. In words: Antimicrobial activity against Enterobacter cloaca assessed as diameter of inhibition zone at 10 mg/ml after 24 hrs by cut-plug method. The note with it: read-out: DIZ. In kind it is functional. A digest of the protocol: as §1
The next test concerns Escherichia coli. In words: Antimicrobial activity against Escherichia coli assessed as diameter of inhibition zone at 10 mg/ml after 24 hrs by cut-plug method. The note with it: read-out: DIZ. In kind it is functional. In outline: as §1
Another test has as its system Bacillus. In words: Antimicrobial activity against Bacillus assessed as diameter of inhibition zone at 10 mg/ml after 24 hrs by cut-plug method. In kind it is functional. A digest of the protocol: as §1
Another test concerns MCF7. In words: Cytotoxicity against human MCF7 cells by SRB assay. In kind it is functional, cell-based. A general note: The SRB assay estimates cell density from bound dye.
In a further test the test system is HepG2. In words: Cytotoxicity against human HepG2 cells by SRB assay. In kind it is functional, cell-based.
The test system of test [1] is Radical scavenging activity. In words: Antioxidant activity assessed as DPPH free radical scavenging activity after 30 mins by spectrophotometry. In kind it is functional. A digest of the protocol:
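EC50, the amount giving half-maximal scavenging, was taken from serial dilutions (5–50 μg/ml) in DMSO run against DPPH in DMSO (6 mg/50 ml stock) to a 3 ml total. Incubated 30 min in the dark at room temperature, with a DMSO control and A517 read-out. Scavenging % = [1 − (A sample/A control)] × 100.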
On the technique in general: DPPH is a stable violet radical that fades when it is reduced.

The test system of test [2] is Radical scavenging activity. In words: Antioxidant activity assessed as DPPH free radical scavenging activity at 50 ug after 30 mins by spectrophotometry. In kind it is functional. In outline:
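Each sample (50 μg) dissolved in 1 ml DMSO; 250 μl added to 1 ml DPPH in DMSO (6 mg/50 ml), brought to 3 ml with DMSO. DMSO served as control. Vortexed, kept 30 min in the dark at room temperature, and absorbance read at 517 nm. Scavenging % = [1 − (A sample/A control)] × 100.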

This note sets out measurements from ChEMBL document CHEMBL2407089, “Microwave-assisted synthesis of some new pyrazolopyridines and their antioxidant, antitumor and antimicrobial activities” (Eur J Med Chem, 2013).

Converted amounts (≈) assume the structure as drawn. The source made the active and inactive calls. The rule behind the calls is not given here.

A word on the IC50: it is the point on the concentration scale where inhibition reaches its midpoint. Read a high IC50 as a need for much substance. A word on the EC50: it is the concentration needed to bring the measured effect to its halfway point. As for `Cc1ccc(C(=O)c2cc3c(-c4cccnc4)nn(-c4ccccc4)c3[nH]c2=O)cc1`, the zone of inhibition at 10000 µg/mL turned out to be 10 mm in the test on Penicillium expansum, 17 mm in the test on Serratia, 12.5 mm with Enterobacter cloacae and 17 mm with Escherichia coli. Besides, the “diameter of the inhibition zone (DIZ)” value in the test on Fusarium oxysporum and in the test with Bacillus was “inactive” in each case. Moreover, the IC50 in the test with MCF7 was found to be 9.9 µg/mL (≈ 24.4 µM); in the test with HepG2 it was 8.85 µg/mL (≈ 21.8 µM). In addition, the EC50 in test [1] amounted to 54.76 µg/mL (≈ 135 µM). The Activity in [2] came out at 38.9%.

For `Clc1ccc(-c2cc3ncc4c(-c5cccnc5)nn(-c5ccccc5)c4n3n2)cc1`, the IC50 with MCF7 is 14.7 µg/mL (≈ 34.8 µM); in the test with HepG2, 16.2 µg/mL (≈ 38.3 µM). Also, the EC50 in test [1] is 80.5 µg/mL (≈ 190 µM). In addition, the Activity in test [2] was determined as 29.4%.

As for `COc1cccc2c1C(=O)c1c(O)c3c(c(O)c1C2=O)C[C@@](O)(C(=O)CO)C[C@@H]3O[C@H]1C[C@H](N)[C@H](O)[C@H](C)O1` [DOXORUBICIN], in the test with HepG2, the midpoint of inhibition, the IC50, lay at 3.1 µg/mL (≈ 5.7 µM).

With `O=C1O[C@H]([C@@H](O)CO)C(O)=C1O` [ASCORBIC ACID], in [1], the EC50 came out at 3.22 µg/mL (≈ 18.3 µM). In addition, the Activity in [2] amounted to 82.8%.

As for `O=C(c1ccc(Cl)cc1)c1cc2c(-c3cccnc3)nn(-c3ccccc3)c2[nH]c1=O`, the “diameter of the inhibition zone (DIZ)” value in the test on Penicillium expansum, in the test on Fusarium oxysporum and in the test with Bacillus was “inactive” in each case. For the same compound, the zone of inhibition at 10000 µg/mL was determined as 17 mm in the test with Serratia, 19 mm in the test on Enterobacter cloacae and 19 mm in the test on Escherichia coli. Further, the IC50 was 6.45 µg/mL (≈ 15.1 µM) in the test with MCF7 and 9 µg/mL (≈ 21.1 µM) in the test on HepG2. Further, in [1], the EC50 worked out at 8.97 µg/mL (≈ 21 µM). The Activity in [2] was determined as 63.6%.

`O=C(c1cccnc1)c1cc2c(-c3cccnc3)nn(-c3ccccc3)c2[nH]c1=O`: the “diameter of the inhibition zone (DIZ)” value in the test on Penicillium expansum, with Fusarium oxysporum and with Bacillus was “inactive” throughout. The zone of inhibition at 10000 µg/mL in the test on Serratia was found to be 12.5 mm; in the test with Enterobacter cloacae, 11.5 mm; with Escherichia coli, 10.5 mm. Moreover, the IC50 in the test on MCF7 worked out at 10.1 µg/mL (≈ 25.7 µM); in the test on HepG2, 11 µg/mL (≈ 28 µM). The EC50 in [1] worked out at 38.64 µg/mL (≈ 98.2 µM). Further, the Activity in [2] was 36%.

`O=C(c1ccc(F)cc1)c1cc2c(-c3cccnc3)nn(-c3ccccc3)c2[nH]c1=O`: the “diameter of the inhibition zone (DIZ)” value in the test on Penicillium expansum, in the test on Fusarium oxysporum and in the test with Bacillus was “inactive” in each case. Besides, the zone of inhibition at 10000 µg/mL is 17.5 mm in the test on Serratia, 21 mm with Enterobacter cloacae and 15 mm in the test with Escherichia coli. Besides, the IC50 is 8.7 µg/mL (≈ 21.2 µM) with MCF7 and 7.8 µg/mL (≈ 19 µM) with HepG2. In test [1], the EC50 is 4.21 µg/mL (≈ 10.3 µM). Also, the Activity in test [2] came out at 72.3%.

For the compound `CCOC(=O)c1cc2c(-c3cccnc3)nn(-c3ccccc3)c2nc1-c1cccnc1`, the IC50 in the test on MCF7 amounted to 6.9 µg/mL (≈ 16.4 µM); in the test with HepG2, 3.75 µg/mL (≈ 8.9 µM). Besides, in test [2], the outcome was inactive.

On to `Cc1ccc(-c2cc3ncc4c(-c5cccnc5)nn(-c5ccccc5)c4n3n2)cc1`, for which the values for the IC50 with MCF7 and with HepG2 were 10.5 µg/mL (≈ 26.1 µM) and 12.9 µg/mL (≈ 32.1 µM), respectively. The EC50 in test [1] is 53.76 µg/mL (≈ 134 µM). The Activity in test [2] is 39.6%.

In the case of `N#Cc1cc2c(-c3cccnc3)nn(-c3ccccc3)c2[nH]c1=S`, the IC50 in the test on MCF7 was 2.7 µg/mL (≈ 8.2 µM); in the test with HepG2, 3.9 µg/mL (≈ 11.8 µM). In addition, the EC50 in test [1] worked out at 92.85 µg/mL (≈ 282 µM). The Activity in test [2] was 17%.

Take `c1ccc(-c2cc3ncc4c(-c5cccnc5)nn(-c5ccccc5)c4n3n2)cc1`: the IC50 in the test on MCF7 is 15.9 µg/mL (≈ 40.9 µM); in the test with HepG2, 17.3 µg/mL (≈ 44.5 µM). Moreover, in test [1], the EC50 was greater than 100 µg/mL. In [2], the Activity turned out to be 9.47%.

Consider `N#Cc1cc2c(-c3cccnc3)nn(-c3ccccc3)c2[nH]c1=O`, for which the IC50 in the test on MCF7 was 3 µg/mL (≈ 9.57 µM); in the test on HepG2, 3.3 µg/mL (≈ 10.5 µM). The EC50 in test [1] was greater than 100 µg/mL. The Activity in [2] turned out to be 1.14%.

`O=C(N[C@H](CO)[C@H](O)c1ccc([N+](=O)[O-])cc1)C(Cl)Cl` [CHLORAMPHENICOL]: the zone of inhibition at 10000 µg/mL with Penicillium expansum is 10 mm; with Fusarium oxysporum (read-out: DIZ), 12 mm; in the test on Serratia, 25.8 mm; with Enterobacter cloacae, 17 mm; in the test on Escherichia coli, 18 mm; with Bacillus (read-out: DIZ), 21 mm.
